This is an account of results in article PMC7239729 (Pharmacology, biochemistry, and behavior, 2020).

SMILES strings stand for the structures. “And” between values parts separate entries of the source, which are not always exact repeats. Equal entries are not always repeated. Where two headings read alike, the source gives them in different places.

For series [1] the following is noted: same dosing procedure; ref Kevin et al., 2017b; cited from earlier work.
The target of series [2] is CB1. The conditions noted are these: read-out: affinity; ref Wiley et al., 2015; cited from earlier work.
Series [3] relates to mice. Particulars: ref Wiley et al., 2015, cited from earlier work.
The target of series [4] is T1, hCB2 receptor (Homo sapiens, UniProt P34972). Nature of the series: inhibition of forskolin-stimulated cAMP production. Format: cell-based. The conditions noted are these: for CP55,940 more potent than the compound: hCB2, cAMP.
T1 sequence (P34972 whole entry): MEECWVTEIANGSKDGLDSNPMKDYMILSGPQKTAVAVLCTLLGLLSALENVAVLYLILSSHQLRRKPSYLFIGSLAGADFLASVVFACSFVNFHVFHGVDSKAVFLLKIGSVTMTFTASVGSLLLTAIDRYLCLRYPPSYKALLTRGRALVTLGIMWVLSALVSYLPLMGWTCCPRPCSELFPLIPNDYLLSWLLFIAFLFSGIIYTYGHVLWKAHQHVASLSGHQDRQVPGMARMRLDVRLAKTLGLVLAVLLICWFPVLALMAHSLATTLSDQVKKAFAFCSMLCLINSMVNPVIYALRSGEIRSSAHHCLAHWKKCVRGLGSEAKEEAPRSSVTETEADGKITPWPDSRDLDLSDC
Series [5] relates to mice trained to discriminate THC (5.6 mg/kg, i.p.) from vehicle. Nature of the series: THC drug discrimination in mice. Type of series: in vivo, mouse. Particulars: for ED50: Mus musculus; for substitution for THC / effect on response rates compared to vehicle: i.p.; for substitution for THC: EG-018 10 – 100 mg/kg, full substitution ≥ 80% drug-aperture responding; for effect on response rates compared to vehicle: substitution tests.

The subject of series [6] is male ICR mice. Nature of the series: cannabinoid tetrad in mice. Format: in vivo, mouse.
For series [7], the system named is hCB1 receptors. The conditions noted are these: ref Wouters et al., 2019; cited from earlier work.
Series [8] has as its target human CB2 (hCB2) receptor (Homo sapiens, UniProt P34972). Description: [3H]CP55,940 competition binding, hCB2 HEK293 membranes.
Series [9] has as its target T1, hCB2 receptor. Nature of the series: agonist-stimulated [35S]GTPγS binding, hCB2 HEK293 membranes. Particulars: for CP55,940 more potent than the compound: hCB2, [35S]GTPγS; for CP55,940 greater efficacy than the compound: hCB2, [35S]GTPγS Emax. Type of series: biochemical. (Binding of GTPγS marks nucleotide exchange on a G protein.)
Series [10] addresses T2, hCB1 receptor (Homo sapiens, UniProt P21554). Description: biochemical. Format: biochemical.
A short description of series [11]: rat liver microsome incubation. Type of series: in vitro ADME. Summed up:
(§1)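 Pooled liver microsomes (rat: IGS Sprague-Dawley; human: pooled) at 1 mg protein/mL final with 1 mM NADPH in 50 mM potassium phosphate, pH 7.4, 3 mM MgCl2. Mix preincubated 5 min at 37 °C, then test compound added to 1 μM. Triplicate incubations at 37 °C. Samples at 0, 5, 10, 30 and 60 min quenched in acetonitrile, then extracted with acetonitrile (3:1) and analysed by LC-MS/MS.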
Background: Liver microsomes are vesicles of endoplasmic reticulum, rich in cytochrome P450 enzymes.

Series [12] concerns the target T2, hCB1 receptor. Description: cell-based. Format: cell-based.
Series [13] is described as follows: metabolite analysis in mouse urine. Format: in vivo. Particulars: mice, 30 mg/kg i.p., pooled 24 h urine, LC-MS.
The nature of series [14]: human liver microsome incubation. Type of series: in vitro ADME. A digest of the protocol: as §1
The target of series [15] is human CB1 (hCB1) receptor (Homo sapiens, UniProt P21554). Type of series: binding. Particulars: at both receptors (hCB1 and hCB2).
human CB1 (hCB1) receptor, sequence (P21554 whole entry): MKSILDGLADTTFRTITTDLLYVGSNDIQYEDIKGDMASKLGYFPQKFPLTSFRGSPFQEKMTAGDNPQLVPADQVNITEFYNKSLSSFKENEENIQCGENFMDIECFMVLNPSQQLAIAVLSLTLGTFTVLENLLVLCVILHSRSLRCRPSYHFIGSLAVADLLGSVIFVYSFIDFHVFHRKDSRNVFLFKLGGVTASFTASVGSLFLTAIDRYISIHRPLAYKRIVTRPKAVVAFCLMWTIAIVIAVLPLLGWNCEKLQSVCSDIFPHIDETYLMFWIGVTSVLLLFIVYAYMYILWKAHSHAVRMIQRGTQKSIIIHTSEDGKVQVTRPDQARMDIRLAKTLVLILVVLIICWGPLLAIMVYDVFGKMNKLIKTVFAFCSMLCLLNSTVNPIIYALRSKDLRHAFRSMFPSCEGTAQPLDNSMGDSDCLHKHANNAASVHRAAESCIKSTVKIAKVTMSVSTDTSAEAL
The nature of series [16]: rat plasma pharmacokinetics. Format: in vivo. Summed up:
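Four 49-day-old male Long-Evans rats with jugular vein catheters, housed singly in metabolite cages. Test compound given i.p. at 3 mg/kg (3 mg/mL in 7.8% polysorbate 80/92.2% saline). Blood drawn 0.25 h before dosing and 0.25, 0.5, 1, 2, 4, 8 and 24 h after, into chilled K3EDTA. Plasma separated at 4 °C, extracted with acetonitrile (3:1) and analysed by LC-MS/MS.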

Setting [17] is: HEK293, read-out: % of CP55,940 Emax.
Where [18] appears, read: i.p., 30 min, THC 3, 10 or 56 mg/kg, EG-018 1-100 mg/kg.
[19] abbreviates: i.p., THC 3, 10 or 56 mg/kg, EG-018 1-100 mg/kg.
The mark [20] stands for this setting: rimonabant 3 mg/kg i.v. 10 min before EG-018 56 mg/kg i.v.
[21] abbreviates: Sprague-Dawley, rat, pooled rat liver microsomes, pH 7.4.
Where [22] appears, read: human, pooled human liver microsomes, pH 7.4.
The mark [23] stands for this setting: male, Long-Evans, rat, plasma, ip, 3 mg/kg.

human CB2 (hCB2) receptor, sequence (P34972 whole entry): as the sequence (P34972 whole entry) above
T2 sequence (P21554 whole entry): as the sequence (P21554 whole entry) above

As usually defined, the Tmax is the time at which the peak concentration occurs. `CCCCCn1nc(C(=O)Nc2cccc3ccccc23)c2ccccc21` [MN-18]: the Tmax in [1] is around 2.5 h.

Consider `O=C(c1cccc2ccccc12)c1nc2ccccc2n1CCCCCF` [FUBIMINA], for which, in series [2], the Ki was 0.296 µM. For the same molecule, the results for the tetrad effects result in series [3] (56 mg/kg i.v.) and in series [3] (doses up to 100 mg/kg i.p.) were “produced marked tetrad effects in all four measures” and “largely without effect”, respectively.

A word on the Emax: it is the size of the effect at its maximum, as opposed to the concentration needed. Broadly, the ED50 is the dose at which the effect has come halfway, by size or by number of responders. For the molecule `CCCCCc1cc(O)c2c(c1)OC(C)(C)[C@@H]1CCC(C)=C[C@@H]21` [THC, delta-9-tetrahydrocannabinol], the Emax in [4] (setting [17]) was 45%. In series [4] (HEK293, read-out: Emax±SEM), the Emax came to 27.3 ± 3.68%. In addition, the “CP55,940 more potent than the compound” value in series [4] worked out at 26 fold. Besides, in [5] (ip, read-out: ED50, substitution for THC), the ED50 turned out to be 2.2 mg/kg. The ED50 in series [5] (ip, read-out: ED50 of THC after EG-018 pretreatment) was determined as 1.2 mg/kg. In addition, the ED50 in series [5] (read-out: ED50 of THC after vehicle pretreatment) was determined as 1.5 mg/kg. In [5], the “substitution for THC” value was “fully substituted for itself” and the “effect on response rates compared to vehicle” value is “Neither THC nor EG-018 significantly affected response rates”. Moreover, the locomotor activity entry in [6] (setting [18]) was “hypomotility”. In addition, in series [6] (setting [19]), the “antinociception (tail-flick)” value is listed as “anti-nociception”, the “catalepsy (ring immobility)” value was “catalepsy” and the rectal temperature result is reported as “hypothermia”.

For the molecule `Cc1c(C(=O)NN2CCCCC2)nn(-c2ccc(Cl)cc2Cl)c1-c1ccc(Cl)cc1` [rimonabant, reference compound], the “antagonism of FUBIMINA tetrad effects” value in [3] (rimonabant 3 mg/kg i.v. before FUBIMINA 56 mg/kg i.v.) is “reversed”. In [6] (setting [20]), the “antagonism of EG-018-induced catalepsy” value is recorded as “attenuated catalepsy”, the “antagonism of EG-018-induced hypomotility” value is listed as “did not significantly reduce” and the “antagonism of EG-018-induced hypothermia” value is on record as “did not significantly reduce hypothermia”.

For the molecule `CCCCCCC(C)(C)c1ccc([C@@H]2C[C@H](O)CC[C@H]2CCCO)c(O)c1` [CP55,940, reference compound], the “greater potency for mini-Gαi over beta arrestin-2” value in [7] is reported as “four-fold shift in potency”.

As usually defined, the EC50 is the concentration that produces a half-maximal response. Read a low EC50 as greater potency. Broadly, the half-life is how long it takes for the measured level to halve. As usually defined, the microsomal CLint is the rate of metabolic loss divided by the concentration. High values mean faster metabolism, low ones greater metabolic stability. The AUC(0-inf) is the area under the concentration-time curve extrapolated to infinity. The low end stands for less exposure, the high end for more exposure. One may read the AUC(0-t) as exposure summed from dosing to a finite time, without extrapolation to infinity. Low readings indicate less exposure, high ones more exposure. As a reminder, the Cmax is the highest concentration seen after dosing. With `CCCCCn1c2ccccc2c2cc(C(=O)c3cccc4ccccc34)ccc21` [EG-018, Naphthalen-1-yl(9-pentyl-9H-carbazol-3-yl)methanone], in series [8] (Ki (nM), hCB2, HEK293 membranes, [3H]CP55,940), the Ki is 8 nM and 7.76 nM. The “greater affinity for hCB2 over hCB1” value in series [8] (Ki ratio hCB1/hCB2) is reported as “approximately 3 fold”. Moreover, the EC50 in series [9] was 0.0113 µM; in series [4], 0.182 µM. For the same molecule, the “CP55,940 more potent than the compound” value in series [9] worked out at 12 fold; in [4], 114 fold; in [12] (hCB1, cAMP), 53 fold. The “CP55,940 greater efficacy than the compound” value in series [9] is reported as 2.5 fold; in [10] (hCB1, [35S]GTPγS Emax), 3.5 fold. The Emax in series [9] (read-out: % of CP55,940 Emax) stood at 40%; in [9] (read-out: Emax±SEM), 46.2 ± 2.72%; in [10] (read-out: % of CP55,940 Emax), 28%; in [10] (read-out: Emax±SEM), 73.9 ± 9.12%; in series [4] (setting [17]), 48%; in series [4] (HEK293, read-out: Emax±SEM), 28.1 ± 6.14%. The Emax is 73% in series [12] (setting [17]) and 32.9 ± 2.27% in series [12] (HEK293, read-out: Emax±SEM). In [10] (hCB1, [35S]GTPγS), the “less potent than CP55,940” value is given as “approximately 90 fold”. Moreover, in [10] (hCB1, [35S]GTPγS Emax), the “less efficacy than THC” value is “approximately 2 fold”. For the same molecule, the “activity in [35S]GTPγS binding” value in series [10] (initial studies, ligands not pre-equilibrated prior to addition of [35S]GTPγS (data not shown)) is “appeared to be inactive”. In [5], the “substitution for THC” value is listed as “did not substitute for THC at any dose”. Further, the “effect on response rates compared to vehicle” value in series [5] is reported as “Neither THC nor EG-018 significantly affected response rates”. The results for the half-life at 1 μM in [11] (setting [21]) and in [14] (setting [22]) were 4.29 min and 2.04 min, respectively. Also, the microsomal CLint at 1 μM was 160 µL/min/mg in [11] (setting [21]) and 340 µL/min/mg in series [14] (setting [22]). In addition, the “CLH (mL/min/kg body wt.)” value in [11] (rat liver microsomes, estimated hepatic clearance) was 46.39 mL/min/kg body wt; in [14] (human liver microsomes, estimated hepatic clearance), 19.03 mL/min/kg body wt. The “CLint (mL/min/kg body wt.)” value in [11] (rat liver microsomes, estimated intrinsic clearance) was 290.77 mL/min/kg body wt; in series [14] (human liver microsomes, estimated intrinsic clearance), 393.09 mL/min/kg body wt. For the same molecule, the ER in [11] (rat liver microsomes, extraction ratio) was 0.84; in series [14] (human liver microsomes, extraction ratio), 0.95. Besides, the “parent compound or metabolites in urine” value in series [13] is “No intact parent compound or metabolites were identified”. For the same molecule, the “greater potency for mini-Gαi over beta arrestin-2” value in [7] is 26 fold. In addition, the “lower affinity than CP55,940” value in series [15] is listed as 10- to 40 fold. The “antinociception (tail-flick)” value in series [6] (56 mg/kg i.v.) is on record as “did not significantly elicit antinociceptive behavior”; in [6] (setting [19]), “did not produce significant effects in any of the four assays”. The “catalepsy (ring immobility)” value is recorded as “catalepsy” in [6] (56 mg/kg i.v.) and “did not produce significant effects in any of the four assays” in series [6] (setting [19]). Moreover, the figures for the rectal temperature entry in series [6] (56 mg/kg i.v.) and in series [6] (setting [19]) were “hypothermia” and “did not produce significant effects in any of the four assays”, respectively. Further, the locomotor activity entry was “hypomotility” in series [6] (56 mg/kg i.v., 5 min) and “did not produce significant effects in any of the four assays” in [6] (setting [18]). This molecule gave an AUC(0-inf) in [16] (setting [23]) of 168 ng·h/mL. The same molecule displayed an AUC(0-t) in series [16] (setting [23]) of 154 ng·h/mL. In addition, the peak level in series [16] (setting [23]) (Cmax) was 26 ng/mL. For the same molecule, the Tmax in series [16] (setting [23]) came to 2 h. For the same molecule, the half-life in series [16] (male, Long-Evans, rat, plasma, ip, 3 mg/kg, Half life (h), rat plasma, 3 mg/kg i.p.) is 2.5 h. For the same molecule, the “CL/F (mL/min/kg body wt.)” value in series [16] (rat plasma, 3 mg/kg i.p., observed apparent clearance) is 520.93 mL/min/kg body wt. Also, the “Half life” value in series [16] (rat plasma, 3 mg/kg i.p., 3 mg/kg) came to 2.53 h.

As to `CCCCC/C=C\C/C=C\C/C=C\C/C=C\CCCC(=O)NCCO` [anandamide], in series [9], the “CP55,940 more potent than the compound” value turned out to be 200 fold and the “CP55,940 greater efficacy than the compound” value came to 2.5 fold. Besides, the Emax in series [9] (read-out: Emax±SEM) came to 49.2 ± 2.25%.

Regarding `CCCCCn1cc(C(=O)Nc2cccc3ccccc23)c2ccccc21` [NNEI], the Tmax result in series [1] is on record as “approximately 0.5 hours”.
